A word on the Emax: it is the maximal effect, on the per cent scale that the assay sets. As a reminder, the IC50 is the concentration at which inhibition is half-maximal.

Test [1] has as its target T1, Pituitary adenylate cyclase-activating polypeptide type I receptor (Homo sapiens, UniProt P41586). As to the kind of experiment: Agonist activity at human recombinant PAC1 receptor expressed in CHO cells assessed as PACAP38-induced calcium mobilization by FLIPR assay relative to PACAP38. It is filed as functional, cell-based. The gist of the method: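 CHO cells stably expressing recombinant human PAC1, plated 24 h before assay, loaded with fluo-4 AM for 60 min at 37 °C in the dark, then rinsed into HBSS for 15 min at 37 °C. Peptide was added 18 s into a 150 s read (ex 480/em 525 nm), at final concentrations of 1 × 10-12 to 1 × 10^-5 M. Response was normalised to 1 × 10^-5 M PACAP38 on each plate. EC50 and efficacy came from nonlinear regression; 4-10 independent assays in duplicate.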
Target sequence in this assay (P41586 21-468 limits assumed): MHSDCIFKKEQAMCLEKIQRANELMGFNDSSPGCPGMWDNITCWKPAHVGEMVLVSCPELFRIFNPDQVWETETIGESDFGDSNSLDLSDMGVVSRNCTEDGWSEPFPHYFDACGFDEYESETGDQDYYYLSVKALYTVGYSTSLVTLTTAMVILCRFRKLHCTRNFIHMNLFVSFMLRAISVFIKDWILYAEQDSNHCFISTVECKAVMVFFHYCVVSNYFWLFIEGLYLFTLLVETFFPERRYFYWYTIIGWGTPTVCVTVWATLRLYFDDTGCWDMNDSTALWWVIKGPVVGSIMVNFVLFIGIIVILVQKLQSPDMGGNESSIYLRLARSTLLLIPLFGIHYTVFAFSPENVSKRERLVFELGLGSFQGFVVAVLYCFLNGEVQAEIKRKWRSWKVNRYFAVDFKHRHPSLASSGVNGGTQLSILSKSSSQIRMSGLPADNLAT

Test [2] concerns the target T1, Pituitary adenylate cyclase-activating polypeptide type I receptor. Kind of test: Displacement of [125I]Ac-PACAP27 from human recombinant PAC1 receptor expressed in CHO cells by gamma- counter. The test is classed as cell-based.
Target sequence in this assay (P41586 whole entry): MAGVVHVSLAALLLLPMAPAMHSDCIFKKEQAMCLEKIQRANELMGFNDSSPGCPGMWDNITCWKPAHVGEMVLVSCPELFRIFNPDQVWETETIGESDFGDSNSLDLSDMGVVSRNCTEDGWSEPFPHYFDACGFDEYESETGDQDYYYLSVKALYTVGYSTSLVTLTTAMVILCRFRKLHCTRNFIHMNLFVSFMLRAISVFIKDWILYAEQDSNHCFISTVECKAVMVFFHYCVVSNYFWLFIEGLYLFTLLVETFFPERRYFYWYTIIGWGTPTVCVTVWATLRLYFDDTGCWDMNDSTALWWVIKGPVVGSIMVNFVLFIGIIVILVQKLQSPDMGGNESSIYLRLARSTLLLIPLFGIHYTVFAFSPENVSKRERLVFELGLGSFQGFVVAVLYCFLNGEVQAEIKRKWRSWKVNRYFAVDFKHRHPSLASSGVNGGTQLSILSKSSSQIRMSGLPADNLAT

Where a SMILES comes first, the peptide text is derived from it.

As for `CC[C@H](C)[C@H](NC(=O)CNC(=O)[C@H](CC(=O)O)NC(=O)[C@H](CO)NC(=O)[C@H](C)N)C(=O)N[C@@H](Cc1ccccc1)C(=O)N[C@H](C(=O)N[C@@H](CC(=O)O)C(=O)N[C@@H](CO)C(=O)N[C@@H](Cc1ccc(O)cc1)C(=O)N[C@@H](CO)C(=O)N[C@@H](CCCNC(=N)N)C(=O)N[C@@H](Cc1ccc(O)cc1)C(=O)N[C@@H](CCCNC(=N)N)C(=O)N[C@@H](CCCCN)C(=O)N[C@@H](CCC(N)=O)C(=O)N[C@@H](CCSC)C(=O)N[C@@H](C)C(=O)N[C@H](C(=O)N[C@@H](CCCCN)C(=O)N[C@@H](CCCCN)C(=O)N[C@@H](Cc1ccc(O)cc1)C(=O)N[C@@H](CC(C)C)C(=O)N[C@@H](C)C(=O)N[C@@H](C)C(=O)N[C@H](C(=O)N[C@@H](CC(C)C)C(=O)NCC(=O)N[C@@H](CCCCN)C(=O)N[C@@H](CCCNC(=N)N)C(=O)N[C@@H](Cc1ccc(O)cc1)C(=O)N[C@@H](CCCCN)C(=O)N[C@@H](CCC(N)=O)C(=O)N[C@@H](CCCNC(=N)N)C(=O)N[C@H](C(=O)N[C@@H](CCCCN)C(=O)N[C@@H](CC(N)=O)C(=O)N[C@@H](CCCCN)C(N)=O)C(C)C)C(C)C)C(C)C)[C@@H](C)O` (H-ASDGIFTDSYSRYRKQMAVKKYLAAVLGKRYKQRVKNK-NH2), in test [1], the Emax came to 82.6%.

As for `CC[C@H](C)[C@H](NC(=O)CNC(=O)[C@H](CC(=O)O)NC(=O)[C@H](CO)NC(=O)[C@@H](N)Cc1cncn1C)C(=O)N[C@@H](Cc1ccccc1)C(=O)N[C@H](C(=O)N[C@@H](CC(=O)O)C(=O)N[C@@H](CO)C(=O)N[C@@H](Cc1ccc(O)cc1)C(=O)N[C@@H](CO)C(=O)N[C@@H](CCCNC(=N)N)C(=O)N[C@@H](Cc1ccc(O)cc1)C(=O)N[C@@H](CCCNC(=N)N)C(=O)N[C@@H](CCCCN)C(=O)N[C@@H](CCC(N)=O)C(=O)N[C@@H](CCSC)C(=O)N[C@@H](C)C(=O)N[C@H](C(=O)N[C@@H](CCCCN)C(=O)N[C@@H](CCCCN)C(=O)N[C@@H](Cc1ccc(O)cc1)C(=O)N[C@@H](CC(C)C)C(=O)N[C@@H](C)C(=O)N[C@@H](C)C(=O)N[C@H](C(=O)N[C@@H](CC(C)C)C(=O)NCC(=O)N[C@@H](CCCCN)C(=O)N[C@@H](CCCNC(=N)N)C(=O)N[C@@H](Cc1ccc(O)cc1)C(=O)N[C@@H](CCCCN)C(=O)N[C@@H](CCC(N)=O)C(=O)N[C@@H](CCCNC(=N)N)C(=O)N[C@H](C(=O)N[C@@H](CCCCN)C(=O)N[C@@H](CC(N)=O)C(=O)N[C@@H](CCCCN)C(N)=O)C(C)C)C(C)C)C(C)C)[C@@H](C)O`, the Emax in test [1] was determined as 87.6%.

With `CC[C@H](C)[C@@H](NC(=O)CNC(=O)[C@H](CC(=O)O)NC(=O)[C@H](CO)NC(=O)[C@@H](N)Cc1cnc[nH]1)C(=O)N[C@@H](Cc1ccccc1)C(=O)N[C@H](C(=O)N[C@@H](CC(=O)O)C(=O)N[C@@H](CO)C(=O)N[C@@H](Cc1ccc(O)cc1)C(=O)N[C@@H](CO)C(=O)N[C@@H](CCCNC(=N)N)C(=O)N[C@@H](Cc1ccc(O)cc1)C(=O)N[C@@H](CCCNC(=N)N)C(=O)N[C@@H](CCCCN)C(=O)N[C@@H](CCC(N)=O)C(=O)N[C@@H](CCSC)C(=O)N[C@@H](C)C(=O)N[C@H](C(=O)N[C@@H](CCCCN)C(=O)N[C@@H](CCCCN)C(=O)N[C@@H](Cc1ccc(O)cc1)C(=O)N[C@@H](CC(C)C)C(=O)N[C@@H](C)C(=O)N[C@@H](C)C(=O)N[C@H](C(=O)N[C@@H](CC(C)C)C(=O)NCC(=O)N[C@@H](CCCCN)C(=O)N[C@@H](CCCNC(=N)N)C(=O)N[C@@H](Cc1ccc(O)cc1)C(=O)N[C@@H](CCCCN)C(=O)N[C@@H](CCC(N)=O)C(=O)N[C@@H](CCCNC(=N)N)C(=O)N[C@H](C(=O)N[C@@H](CCCCN)C(=O)N[C@@H](CC(N)=O)C(=O)N[C@@H](CCCCN)C(N)=O)C(C)C)C(C)C)C(C)C)[C@@H](C)O`, in test [1], the Emax came to 76.2%.

As for `CC[C@H](C)[C@H](NC(=O)CNC(=O)[C@H](CC(=O)O)NC(=O)[C@H](CO)NC(=O)[C@@H](N)Cc1cn(C)cn1)C(=O)N[C@@H](Cc1ccccc1)C(=O)N[C@H](C(=O)N[C@@H](CC(=O)O)C(=O)N[C@@H](CO)C(=O)N[C@@H](Cc1ccc(O)cc1)C(=O)N[C@@H](CO)C(=O)N[C@@H](CCCNC(=N)N)C(=O)N[C@@H](Cc1ccc(O)cc1)C(=O)N[C@@H](CCCNC(=N)N)C(=O)N[C@@H](CCCCN)C(=O)N[C@@H](CCC(N)=O)C(=O)N[C@@H](CCSC)C(=O)N[C@@H](C)C(=O)N[C@H](C(=O)N[C@@H](CCCCN)C(=O)N[C@@H](CCCCN)C(=O)N[C@@H](Cc1ccc(O)cc1)C(=O)N[C@@H](CC(C)C)C(=O)N[C@@H](C)C(=O)N[C@@H](C)C(=O)N[C@H](C(=O)N[C@@H](CC(C)C)C(=O)NCC(=O)N[C@@H](CCCCN)C(=O)N[C@@H](CCCNC(=N)N)C(=O)N[C@@H](Cc1ccc(O)cc1)C(=O)N[C@@H](CCCCN)C(=O)N[C@@H](CCC(N)=O)C(=O)N[C@@H](CCCNC(=N)N)C(=O)N[C@H](C(=O)N[C@@H](CCCCN)C(=O)N[C@@H](CC(N)=O)C(=O)N[C@@H](CCCCN)C(N)=O)C(C)C)C(C)C)C(C)C)[C@@H](C)O`, the Emax in test [1] turned out to be 18.2%.

As for `CC[C@H](C)[C@H](NC(=O)CNC(=O)[C@H](CC(=O)O)NC(=O)[C@H](CO)NC(=O)[C@@H](N)Cc1cnc[nH]1)C(=O)N[C@@H](Cc1ccccc1)C(=O)N[C@@H](C(=O)N[C@@H](CC(=O)O)C(=O)N[C@@H](CO)C(=O)N[C@@H](Cc1ccc(O)cc1)C(=O)N[C@@H](CO)C(=O)N[C@@H](CCCNC(=N)N)C(=O)N[C@@H](Cc1ccc(O)cc1)C(=O)N[C@@H](CCCNC(=N)N)C(=O)N[C@@H](CCCCN)C(=O)N[C@@H](CCC(N)=O)C(=O)N[C@@H](CCSC)C(=O)N[C@@H](C)C(=O)N[C@H](C(=O)N[C@@H](CCCCN)C(=O)N[C@@H](CCCCN)C(=O)N[C@@H](Cc1ccc(O)cc1)C(=O)N[C@@H](CC(C)C)C(=O)N[C@@H](C)C(=O)N[C@@H](C)C(=O)N[C@H](C(=O)N[C@@H](CC(C)C)C(=O)NCC(=O)N[C@@H](CCCCN)C(=O)N[C@@H](CCCNC(=N)N)C(=O)N[C@@H](Cc1ccc(O)cc1)C(=O)N[C@@H](CCCCN)C(=O)N[C@@H](CCC(N)=O)C(=O)N[C@@H](CCCNC(=N)N)C(=O)N[C@H](C(=O)N[C@@H](CCCCN)C(=O)N[C@@H](CC(N)=O)C(=O)N[C@@H](CCCCN)C(N)=O)C(C)C)C(C)C)C(C)C)[C@@H](C)O`, in test [1], the Emax turned out to be 63.3%.

`CC[C@H](C)[C@H](NC(=O)CNC(=O)[C@H](CC(=O)O)NC(=O)[C@H](CO)NC(=O)[C@H](Cc1cnc[nH]1)NC(C)=O)C(=O)N[C@@H](Cc1ccccc1)C(=O)N[C@H](C(=O)N[C@@H](CC(=O)O)C(=O)N[C@@H](CO)C(=O)N[C@@H](Cc1ccc(O)cc1)C(=O)N[C@@H](CO)C(=O)N[C@@H](CCCNC(=N)N)C(=O)N[C@@H](Cc1ccc(O)cc1)C(=O)N[C@@H](CCCNC(=N)N)C(=O)N[C@@H](CCCCN)C(=O)N[C@@H](CCC(N)=O)C(=O)N[C@@H](CCSC)C(=O)N[C@@H](C)C(=O)N[C@H](C(=O)N[C@@H](CCCCN)C(=O)N[C@@H](CCCCN)C(=O)N[C@@H](Cc1ccc(O)cc1)C(=O)N[C@@H](CC(C)C)C(=O)N[C@@H](C)C(=O)N[C@@H](C)C(=O)N[C@H](C(=O)N[C@@H](CC(C)C)C(=O)NCC(=O)N[C@@H](CCCCN)C(=O)N[C@@H](CCCNC(=N)N)C(=O)N[C@@H](Cc1ccc(O)cc1)C(=O)N[C@@H](CCCCN)C(=O)N[C@@H](CCC(N)=O)C(=O)N[C@@H](CCCNC(=N)N)C(=O)N[C@H](C(=O)N[C@@H](CCCCN)C(=O)N[C@@H](CC(N)=O)C(=O)N[C@@H](CCCCN)C(N)=O)C(C)C)C(C)C)C(C)C)[C@@H](C)O`: in test [1], the Emax is 91.1%.

As to `CC[C@@H](C)[C@@H](NC(=O)CNC(=O)[C@H](CC(=O)O)NC(=O)[C@H](CO)NC(=O)[C@@H](N)Cc1cnc[nH]1)C(=O)N[C@@H](Cc1ccccc1)C(=O)N[C@H](C(=O)N[C@@H](CC(=O)O)C(=O)N[C@@H](CO)C(=O)N[C@@H](Cc1ccc(O)cc1)C(=O)N[C@@H](CO)C(=O)N[C@@H](CCCNC(=N)N)C(=O)N[C@@H](Cc1ccc(O)cc1)C(=O)N[C@@H](CCCNC(=N)N)C(=O)N[C@@H](CCCCN)C(=O)N[C@@H](CCC(N)=O)C(=O)N[C@@H](CCSC)C(=O)N[C@@H](C)C(=O)N[C@H](C(=O)N[C@@H](CCCCN)C(=O)N[C@@H](CCCCN)C(=O)N[C@@H](Cc1ccc(O)cc1)C(=O)N[C@@H](CC(C)C)C(=O)N[C@@H](C)C(=O)N[C@@H](C)C(=O)N[C@H](C(=O)N[C@@H](CC(C)C)C(=O)NCC(=O)N[C@@H](CCCCN)C(=O)N[C@@H](CCCNC(=N)N)C(=O)N[C@@H](Cc1ccc(O)cc1)C(=O)N[C@@H](CCCCN)C(=O)N[C@@H](CCC(N)=O)C(=O)N[C@@H](CCCNC(=N)N)C(=O)N[C@H](C(=O)N[C@@H](CCCCN)C(=O)N[C@@H](CC(N)=O)C(=O)N[C@@H](CCCCN)C(N)=O)C(C)C)C(C)C)C(C)C)[C@@H](C)O`, the IC50 in test [2] is 122 nM.

As for `CC[C@H](C)[C@H](NC(=O)CNC(=O)[C@H](CC(=O)O)NC(=O)[C@H](CO)NC(=O)[C@@H](N)Cc1cn(C)cn1)C(=O)N[C@@H](Cc1ccccc1)C(=O)N[C@H](C(=O)N[C@@H](CC(=O)O)C(=O)N[C@@H](CO)C(=O)N[C@@H](Cc1ccc(O)cc1)C(=O)N[C@@H](CO)C(=O)N[C@@H](CCCNC(=N)N)C(=O)N[C@@H](Cc1ccc(O)cc1)C(=O)N[C@@H](CCCNC(=N)N)C(=O)N[C@@H](CCCCN)C(=O)N[C@@H](CCC(N)=O)C(=O)N[C@@H](CCSC)C(=O)N[C@@H](C)C(=O)N[C@H](C(=O)N[C@@H](CCCCN)C(=O)N[C@@H](CCCCN)C(=O)N[C@@H](Cc1ccc(O)cc1)C(=O)N[C@@H](CC(C)C)C(=O)N[C@@H](C)C(=O)N[C@@H](C)C(=O)N[C@H](C(=O)N[C@@H](CC(C)C)C(N)=O)C(C)C)C(C)C)[C@@H](C)O`, the Emax in test [1] turned out to be 31.9%.
